# According to ChEMBL document CHEMBL4732104, “Discovery of bardoxolone derivatives as novel orally active necroptosis inhibitors” (Eur J Med Chem, 2021):
# Active and inactive are the calls of the source. The rule behind the calls is not given here.
# Legend:
# [1] = target: T1, Heat shock protein HSP90 (Homo sapiens) (UniProt P07900+P08238); experiment: Inhibition of HSP90 in TNFalpha/SM-164/Z-VAD-fmk (TSZ)-induced human HT-29 cells assessed as reduction in MLKL expression at 10 uM preincubated for 30 mins followed by TSZ stimulation and measured after 2 to 6 hrs by Western blot analysis; type: cell-based; details: time 2-6.5 hrs
# How it was run: (§1)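 HT-29 cells pretreated 30 min with agent (10 μM), then TSZ for the indicated times. Lysed in RIPA with protease and phosphatase inhibitors, BCA quantified. 30 μg protein run on SDS-PAGE and blotted to PVDF. Blocked in 5% BSA, primary antibodies 1:1000 overnight at 4 °C, secondary 1:8000 for 1 h at room temperature.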
# HT-29 [2] = experiment: Anti-necroptotic activity in human HT-29 cells assessed as inhibition of TNFalpha/SM-164/Z-VAD-fmk (TSZ)-induced necroptosis by measuring increase in cell viability at 10 uM measured after 12 hrs in presence of RIPK1 inhibitor Nec-1 by celltiter-glo luminescent cell viability assay; type: functional, cell-based
# How it was run: (§2)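 HT-29 cells exposed to test agent combined with a second necroptosis inhibitor, then stimulated with TSZ for 12 h to assess synergy. Viability read by CellTiter-Glo luminescence.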
# Rattus norvegicus [3] = experiment: Neuroprotective activity in middle cerebral artery occlusion-induced Sprague-Dawley rat model of ischemia-reperfusion injury assessed as neurological deficit score at 100 mg/kg (reference value: 3.71 +/- 0.45); type: functional
# HT-29 [4] = experiment: Anti-necroptotic activity in human HT-29 cells assessed as inhibition of TNFalpha/SM-164/Z-VAD-fmk (TSZ)-induced necroptosis by measuring increase in cell viability at 10 uM measured after 12 hrs in presence of MLKL inhibitor NSA by celltiter-glo luminescent cell viability assay; type: functional, cell-based; how it was run: as §2
# HT-29 [5] = experiment: Anti-necroptotic activity in human HT-29 cells assessed as inhibition of TNFalpha/cycloheximide/Z-VAD-fmk (TCZ)-induced necroptosis by measuring increase in cell viability measured after 16 hrs by celltiter-glo luminescent cell viability assay; type: functional, cell-based
# Mus musculus [6] = experiment: Protection against TNFalpha-induced C57BL/6J mouse model of systemic inflammatory response syndrome assessed as reduction in hypothermia at 10 to 20 mg/kg, ig administered via gavage 2 hrs prior to TNFalpha stimulation and measured after 10 to 60 mins by electric thermometric method; type: functional, organism-based; details: dose 10-20 mg/kg, time 2-3 hrs
# How it was run: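 Female C57BL/6J mice, fasted, n=11 per group. Agent at 10 or 20 mg/kg in 0.5% CMC-Na by gavage 2 h before i.v. mTNF-α (250 µg/kg). z-VAD-fmk i.p. 200 µg at −15 min and 75 µg at +1 h. Body temperature tracked, mean ± S.E.M.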
# [7] = target: T1, Heat shock protein HSP90 (Homo sapiens); experiment: Inhibition of HSP90 in TNFalpha/SM-164/Z-VAD-fmk (TSZ)-induced human HT-29 cells assessed as reduction in RIPK3 expression at 10 uM preincubated for 30 mins followed by TSZ stimulation and measured after 2 to 6 hrs by Western blot analysis; type: cell-based; details: time 2-6.5 hrs; how it was run: as §1
# [8] = target: T1, Heat shock protein HSP90 (Homo sapiens); experiment: Inhibition of HSP90 in TNFalpha/SM-164/Z-VAD-fmk (TSZ)-induced human HT-29 cells assessed as reduction in EGFR expression at 10 uM by Western blot analysis; type: cell-based; details: time 0.5-6 hrs
# HT-29 [9] = experiment: Anti-necroptotic activity in human HT-29 cells assessed as inhibition of TNFalpha/SM-164/Z-VAD-fmk (TSZ)-induced necroptosis by measuring increase in cell viability at 10 uM measured after 12 hrs in presence of RIPK1/3 inhibitor TAK632 by celltiter-glo luminescent cell viability assay; type: functional, cell-based; how it was run: as §2
# Rattus norvegicus [10] = experiment: Neuroprotective activity in middle cerebral artery occlusion-induced Sprague-Dawley rat model of ischemia-reperfusion injury assessed as reversal of pathological change at 100 mg/kg by H and E staining based analysis; type: functional, organism-based
# How it was run: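 Rats underwent 2 h MCA filament occlusion, then 24 h reperfusion, agent at 100 mg/kg. Animals perfused with saline and 4% paraformaldehyde. Brains paraffin-embedded and cut into 5 μm coronal sections. Hippocampus and cortex assessed by HE staining.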
# L929 = experiment: Anti-necroptotic activity in mouse L929 cells assessed as inhibition of TNFalpha/Z-VAD-fmk (TZ)-induced necroptosis by measuring increase in cell viability measured after 12 hrs by celltiter-glo luminescent cell viability assay; type: functional, cell-based
# How it was run: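 Mouse L929 fibroblasts pretreated with test agent, then mouse TNF-α (20 ng/mL) plus z-VAD-fmk (20 μM). Incubation stated as 4 h in table footnote and 12 h in figure legend. CellTiter-Glo viability. EC50 ± SD from at least three independent repeats.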
# [11] = target: T1, Heat shock protein HSP90 (Homo sapiens); experiment: Inhibition of HSP90 in TNFalpha/SM-164/Z-VAD-fmk (TSZ)-induced human HT-29 cells assessed as increase in HSP70 expression at 10 uM by Western blot analysis; type: cell-based; details: time 0.5-6 hrs
# HT-29 [12] = experiment: Protection against TNFalpha/cycloheximide (TC)-induced apoptosis in human HT-29 cells assessed as increase in cell viability at 0.25 to 5 uM measured after 24 hrs by celltiter-glo luminescent cell viability assay; type: functional, cell-based; details: dose 0.25-5 µM
# How it was run: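 HT-29 cells treated with agent across concentrations, then TNF-α and cycloheximide (TC) for 24 h. CellTiter-Glo luminescent viability, mean ± S.D. from three independent experiments.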
# HT-29 [13] = experiment: Anti-necroptotic activity in human HT-29 cells assessed as inhibition of TNFalpha/SM-164/Z-VAD-fmk (TSZ)-induced necroptosis by measuring increase in cell viability measured after 12 hrs by celltiter-glo luminescent cell viability assay; type: functional, cell-based
# How it was run: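 HT-29 cells pretreated with test agent across a concentration range, then TNF-α (20 ng/mL), Smac mimetic (10 nM) and z-VAD-fmk (20 μM) for 12–16 h. CellTiter-Glo viability. EC50 ± SD from at least three independent experiments.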
# [14] = target: T1, Heat shock protein HSP90 (Homo sapiens); experiment: Inhibition of HSP90 in TNFalpha/SM-164/Z-VAD-fmk (TSZ)-induced human HT-29 cells assessed as reduction in RIPK1-RIPK3 necrosome formation at 10 uM measured after 6 hrs by Western blot analysis; type: cell-based
# How it was run: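 HT-29 cells given agent (10 μM) or DMSO for 6 h under TSZ. Lysed in NP-40 buffer with PMSF, protease inhibitors, β-glycerophosphate, NaF and Na3VO4. Anti-RIPK1 immunoprecipitation overnight at 4 °C, protein A/G capture overnight. Eluates boiled in SDS buffer and resolved on 10% gels for immunoblot.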
# Mus musculus [15] = experiment: Protection against TNFalpha-induced C57BL/6J mouse model of systemic inflammatory response syndrome assessed as survival at 20 mg/kg, ig administered via gavage 2 hrs prior to TNFalpha stimulation and measured after 10 to 60 mins relative to control; type: functional; details: po, time 2-3 hrs
# How it was run: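 Female C57BL/6 J mice, 6–8 weeks, fasted overnight, n=11 per group. Compound suspended in 0.5% CMC-Na, by oral gavage 2 h before mTNF-α 250 µg/kg i.v.; z-VAD-fmk 200 µg i.p. 15 min before and 75 µg 1 h after TNF. Survival and body temperature monitored.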
smiles,measurement,setting,value
CC1(C)CC[C@]2(C(=O)n3cnc(-c4cccnc4)c3)CC[C@]3(C)[C@H](C(=O)C=C4[C@@]5(C)C=C(C#N)C(=O)C(C)(C)[C@@H]5CC[C@]43C)[C@@H]2C1,inhibition,[1],Active
same,inhibition,HT-29 [2],Active
same,Activity,Rattus norvegicus [3],2.72
same,inhibition,HT-29 [4],Active
same,inhibition,HT-29 [5],Dose-dependent effect
same,Activity,Mus musculus [6],Active
same,inhibition,[7],Active
same,inhibition,[8],Dose-dependent effect
same,inhibition,HT-29 [9],Active
same,Activity,Rattus norvegicus [10],Active
same,inhibition,L929,Dose-dependent effect
same,EC50,"L929; L929, 12 h",860 nM
same,inhibition,[11],Dose-dependent effect
same,Activity,HT-29 [12],Active
same,inhibition,HT-29 [13],Dose-dependent effect
same,EC50,"HT-29 [13]; HT-29, 12 h",310 nM
same,inhibition,[14],Active
same,survival at 20 mg/kg,Mus musculus [15],100%
